# Experimental data published in ChEMBL document CHEMBL4350961, “Discovery of Pyrrolo[3,2- d]pyrimidin-4-one Derivatives as a New Class of Potent and Cell-Active Inhibitors of P300/CBP-Associated Factor Bromodomain” (J Med Chem, 2019).
# Calls of active or inactive are those of the source. No cut-off for these calls is given here.
# How the values were obtained:
# [1] = target: Histone acetyltransferase KAT2A (Homo sapiens, UniProt Q92830); assay: Binding affinity to human N-terminal His-tagged GCN5 assessed as change in melting temperature at 10 uM by SYPRO orange dye-based fluorescence assay
# Procedure, shortened: (§1)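 Thermal shift with His-tagged human bromodomain at 2 μM final in 10 mM HEPES pH 7.5, 500 mM NaCl. Compound at 10 μM final with 0.1% DMSO; SYPRO Orange at 1:1000. Equilibrated 3 min at 25 °C, then heated from 25 to 95 °C at 1 °C/min. Melting temperature shift taken from fluorescence; at least duplicate.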
# [2] = target: Serine/threonine-protein kinase PLK1 (Homo sapiens) (UniProt P53350); assay: Inhibition of recombinant full-length human Plk1 at 10 uM using casein as substrate measured after 40 mins in presence of [gamma33P]ATP by scintillation counting method
# [3] = target: Serine/threonine-protein kinase TAO1 (Homo sapiens) (UniProt Q7L7X3); assay: Inhibition of human TAO1 (1 to 327 residues) using myelin basic protein as substrate measured after 40 mins in presence of [gamma33P]ATP by scintillation counting method
# [4] = target: Tyrosine-protein kinase CSK (Homo sapiens) (UniProt P41240); assay: Inhibition of full-length recombinant human CSK at 10 uM using poly(Glu, Tyr) 4:1 as substrate measured after 40 mins in presence of [gamma33P]ATP by scintillation counting method
# Procedure, shortened: (§2)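 Kinase panel of 422 kinases screened by Eurofins KinaseProfiler at a single test-compound concentration of 10 µM.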
# [5] = tested on: Hepatocyte growth factor receptor (Homo sapiens), P08581 [Y1230D]; assay: Inhibition of recombinant human MET A1209G/V1290L/Y1248D mutant (974 to end residues) at 10 uM using KKKGQEEEYVFIE as substrate measured after 40 mins in presence of [gamma33P]ATP by scintillation counting method
# [6] = target: Activin receptor type-1 (Homo sapiens) (UniProt Q04771); assay: Inhibition of recombinant human ALK2 (142 to end residues) at 10 uM using casein as substrate measured after 40 mins in presence of [gamma33P]ATP by scintillation counting method
# [7] = target: Bromodomain adjacent to zinc finger domain protein 2A (Homo sapiens) (UniProt Q9UIF9); assay: Binding affinity to human partial length BAZ2A (M1792 to L1905 residues) expressed in bacterial expression system at 1 uM by BROMOscan assay
# Procedure, shortened: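 BROMOscan bromodomain cross-screen run by an outside service, compound at 1 µM against 32 recombinant bromodomains. Binding given as percent of control.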
# [8] = target: Casein kinase 2 (Homo sapiens) (UniProt P67870+P68400+P19784+Q8NEV1); assay: Inhibition of human CK2 at 10 uM; format: protein assay; procedure, shortened: as §2
# [9] = target: Mast/stem cell growth factor receptor Kit (Homo sapiens) (UniProt P10721); assay: Inhibition of recombinant human c-Kit (544 to end residues) at 10 uM using poly(Glu, Tyr) 4:1 as substrate measured after 40 mins in presence of [gamma33P]ATP by scintillation counting method
# [10] = target: Serine/threonine-protein kinase WNK2 (Homo sapiens) (UniProt Q9Y3S1); assay: Inhibition of human WNK2 (166 to 489 residues) using myelin basic protein as substrate measured after 40 mins in presence of [gamma33P]ATP by scintillation counting method
# [11] = target: Serine/threonine-protein kinase 26 (Homo sapiens) (UniProt Q9P289); assay: Inhibition of recombinant human MST4 (4 to 304 residues) at 10 uM using RLGRDKYKTLRQIRQ as substrate measured after 40 mins in presence of [gamma33P]ATP by scintillation counting method
# [12] = target: Ephrin type-A receptor 5 (Homo sapiens) (UniProt P54756); assay: Inhibition of recombinant human EphA5 (655 to 956 residues) at 10 uM using poly(Glu, Tyr) 4:1 as substrate measured after 40 mins in presence of [gamma33P]ATP by scintillation counting method
# [13] = target: MAP/microtubule affinity-regulating kinase 4 (Homo sapiens) (UniProt Q96L34); assay: Inhibition of recombinant full-length human MARK4 at 10 uM using KKKVSRSGLYRSPSMPENLNRPR as substrate measured after 40 mins in presence of [gamma33P]ATP by scintillation counting method
# [14] = target: Mitogen-activated protein kinase kinase kinase kinase 3 (Homo sapiens) (UniProt Q8IVH8); assay: Inhibition of recombinant human MAP4K3 (1 to 291 residues) at 10 uM using RLGRDKYKTLRQIRQ as substrate measured after 40 mins in presence of [gamma33P]ATP by scintillation counting method
# [15] = target: CDK17/Cyclin-Y (Homo sapiens) (UniProt Q00537+Q8ND76); assay: Inhibition of human CDK17/cyclinY at 10 uM using PKSPKARKKL as substrate measured after 120 mins in presence of [gamma33P]ATP by scintillation counting method; format: protein-complex assay; procedure, shortened: as §2
# [16] = target: Serine/threonine-protein kinase PRP4 homolog (Homo sapiens) (UniProt Q13523); assay: Inhibition of human PRP4 (663 to end residues) using casein as substrate measured after 40 mins in presence of [gamma33P]ATP by scintillation counting method; procedure, shortened: as §2
# [17] = tested on: PI3-kinase p110-alpha/p85-alpha (Homo sapiens), P27986+P42336 [E542K]; assay: Inhibition of recombinant full-length mouse PI3K p110alpha/p85alpha E542K mutant at 10 uM using phosphatidylinositol-4, 5-bisphosphate as substrate measured after 40 mins by HTRF assay; format: protein-complex assay
# [18] = tested on: RAC-beta serine/threonine-protein kinase (Homo sapiens), P31751 [S474D]; assay: Inhibition of recombinant full-length human PKBbeta S474D mutant (120 to end residues) at 10 uM using GRPRTSSFAEGKK as substrate measured after 40 mins in presence of [gamma33P]ATP by scintillation counting method
# [19] = tested on: Macrophage colony-stimulating factor 1 receptor (Homo sapiens), P07333 [Y969C]; assay: Inhibition of recombinant human FMS Y969C mutant (538 to end residues) at 10 uM using EEEEYEEEEEEYYIIEEEEEEYEEEEEEYYEEEEEEKKKK as substrate measured after 40 mins in presence of [gamma33P]ATP by scintillation counting method
# [20] = target: Serine/threonine-protein kinase ULK2 (Homo sapiens) (UniProt Q8IYT8); assay: Inhibition of human ULK2 (1 to 306 residues) using casein as substrate measured after 40 mins in presence of [gamma33P]ATP by scintillation counting method
# [21] = target: Proto-oncogene tyrosine-protein kinase Src (Homo sapiens) (UniProt P12931); assay: Inhibition of human Src (1 to 530 residues) using GGEEEEYFELVKKKK as substrate measured after 40 mins in presence of [gamma33P]ATP by scintillation counting method
# [22] = target: ATPase family AAA domain-containing protein 2 (Homo sapiens) (UniProt Q6PL18); assay: Binding affinity to human N-terminal His-tagged ATAD2 assessed as change in melting temperature at 10 uM by SYPRO orange dye-based fluorescence assay; procedure, shortened: as §1
# Sequence of Serine/threonine-protein kinase PLK1 (Homo sapiens) (P53350 whole entry, the tested form may be a part): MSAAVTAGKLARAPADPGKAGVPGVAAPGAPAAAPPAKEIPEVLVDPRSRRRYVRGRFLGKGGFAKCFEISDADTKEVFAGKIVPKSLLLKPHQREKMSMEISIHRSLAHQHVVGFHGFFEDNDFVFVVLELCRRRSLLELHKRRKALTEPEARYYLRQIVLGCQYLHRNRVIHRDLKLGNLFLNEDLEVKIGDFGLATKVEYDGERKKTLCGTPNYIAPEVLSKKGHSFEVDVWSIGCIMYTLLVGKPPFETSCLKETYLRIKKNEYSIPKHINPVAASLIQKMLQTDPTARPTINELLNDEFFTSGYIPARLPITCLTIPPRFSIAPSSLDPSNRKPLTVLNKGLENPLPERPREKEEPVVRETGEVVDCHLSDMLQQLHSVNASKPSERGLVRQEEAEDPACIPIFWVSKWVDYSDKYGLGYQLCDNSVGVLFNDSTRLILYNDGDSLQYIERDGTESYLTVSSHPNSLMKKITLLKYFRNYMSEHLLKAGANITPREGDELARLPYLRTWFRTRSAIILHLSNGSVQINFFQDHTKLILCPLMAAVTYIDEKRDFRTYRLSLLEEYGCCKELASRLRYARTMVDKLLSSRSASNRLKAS
# Sequence of CDK17/Cyclin-Y (Homo sapiens) (Q00537 whole entry): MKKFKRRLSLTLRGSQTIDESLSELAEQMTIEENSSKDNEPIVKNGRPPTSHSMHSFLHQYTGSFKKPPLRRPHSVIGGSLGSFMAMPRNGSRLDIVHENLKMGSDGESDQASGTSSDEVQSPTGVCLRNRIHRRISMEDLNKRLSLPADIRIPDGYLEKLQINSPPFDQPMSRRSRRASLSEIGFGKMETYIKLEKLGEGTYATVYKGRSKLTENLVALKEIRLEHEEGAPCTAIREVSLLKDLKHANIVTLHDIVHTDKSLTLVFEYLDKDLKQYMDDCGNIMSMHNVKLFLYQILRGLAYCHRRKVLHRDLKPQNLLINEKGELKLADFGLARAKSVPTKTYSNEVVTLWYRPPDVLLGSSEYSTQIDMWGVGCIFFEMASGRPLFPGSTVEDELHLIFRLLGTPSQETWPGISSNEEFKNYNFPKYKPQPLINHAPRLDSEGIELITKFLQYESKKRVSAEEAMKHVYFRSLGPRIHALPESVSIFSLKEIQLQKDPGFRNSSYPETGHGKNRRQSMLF
# Sequence of CDK17/Cyclin-Y (Homo sapiens) (Q8ND76 2-341 partner limits assumed): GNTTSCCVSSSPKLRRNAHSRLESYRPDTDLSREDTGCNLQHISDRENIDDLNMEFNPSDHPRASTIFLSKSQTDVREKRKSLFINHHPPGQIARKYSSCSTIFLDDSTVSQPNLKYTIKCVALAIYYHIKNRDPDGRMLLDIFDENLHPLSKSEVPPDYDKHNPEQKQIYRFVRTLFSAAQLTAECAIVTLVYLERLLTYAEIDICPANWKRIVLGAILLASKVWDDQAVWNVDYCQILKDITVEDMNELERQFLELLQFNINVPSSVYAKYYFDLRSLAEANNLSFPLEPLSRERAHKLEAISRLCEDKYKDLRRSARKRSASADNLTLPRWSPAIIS
# Sequence of Mitogen-activated protein kinase kinase kinase kinase 3 (Homo sapiens) (Q8IVH8 whole entry, the tested form may be a part): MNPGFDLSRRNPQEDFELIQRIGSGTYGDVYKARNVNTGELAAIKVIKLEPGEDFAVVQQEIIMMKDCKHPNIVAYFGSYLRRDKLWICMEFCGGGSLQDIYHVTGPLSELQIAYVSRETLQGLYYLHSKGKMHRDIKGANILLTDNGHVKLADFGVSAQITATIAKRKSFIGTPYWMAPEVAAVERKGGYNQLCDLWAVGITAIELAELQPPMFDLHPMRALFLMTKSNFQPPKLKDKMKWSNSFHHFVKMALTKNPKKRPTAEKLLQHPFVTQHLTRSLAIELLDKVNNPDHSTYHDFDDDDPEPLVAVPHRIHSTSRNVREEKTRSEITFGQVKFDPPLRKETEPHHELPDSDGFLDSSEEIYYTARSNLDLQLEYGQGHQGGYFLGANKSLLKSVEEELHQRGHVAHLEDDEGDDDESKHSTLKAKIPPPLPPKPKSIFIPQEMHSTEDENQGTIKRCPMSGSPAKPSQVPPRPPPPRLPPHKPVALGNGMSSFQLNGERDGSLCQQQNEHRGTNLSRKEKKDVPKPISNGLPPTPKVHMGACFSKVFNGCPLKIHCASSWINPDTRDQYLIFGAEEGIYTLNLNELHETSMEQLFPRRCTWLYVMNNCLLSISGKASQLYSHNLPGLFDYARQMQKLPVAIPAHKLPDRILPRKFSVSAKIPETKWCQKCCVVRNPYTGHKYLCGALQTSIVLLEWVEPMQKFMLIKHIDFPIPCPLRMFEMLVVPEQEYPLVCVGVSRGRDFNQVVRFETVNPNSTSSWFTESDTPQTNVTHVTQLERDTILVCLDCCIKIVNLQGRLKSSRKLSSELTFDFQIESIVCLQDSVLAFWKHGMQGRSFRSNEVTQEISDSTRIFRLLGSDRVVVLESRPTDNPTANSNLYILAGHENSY
# Sequence of Serine/threonine-protein kinase WNK2 (Homo sapiens) (Q9Y3S1 whole entry, the tested form may be a part): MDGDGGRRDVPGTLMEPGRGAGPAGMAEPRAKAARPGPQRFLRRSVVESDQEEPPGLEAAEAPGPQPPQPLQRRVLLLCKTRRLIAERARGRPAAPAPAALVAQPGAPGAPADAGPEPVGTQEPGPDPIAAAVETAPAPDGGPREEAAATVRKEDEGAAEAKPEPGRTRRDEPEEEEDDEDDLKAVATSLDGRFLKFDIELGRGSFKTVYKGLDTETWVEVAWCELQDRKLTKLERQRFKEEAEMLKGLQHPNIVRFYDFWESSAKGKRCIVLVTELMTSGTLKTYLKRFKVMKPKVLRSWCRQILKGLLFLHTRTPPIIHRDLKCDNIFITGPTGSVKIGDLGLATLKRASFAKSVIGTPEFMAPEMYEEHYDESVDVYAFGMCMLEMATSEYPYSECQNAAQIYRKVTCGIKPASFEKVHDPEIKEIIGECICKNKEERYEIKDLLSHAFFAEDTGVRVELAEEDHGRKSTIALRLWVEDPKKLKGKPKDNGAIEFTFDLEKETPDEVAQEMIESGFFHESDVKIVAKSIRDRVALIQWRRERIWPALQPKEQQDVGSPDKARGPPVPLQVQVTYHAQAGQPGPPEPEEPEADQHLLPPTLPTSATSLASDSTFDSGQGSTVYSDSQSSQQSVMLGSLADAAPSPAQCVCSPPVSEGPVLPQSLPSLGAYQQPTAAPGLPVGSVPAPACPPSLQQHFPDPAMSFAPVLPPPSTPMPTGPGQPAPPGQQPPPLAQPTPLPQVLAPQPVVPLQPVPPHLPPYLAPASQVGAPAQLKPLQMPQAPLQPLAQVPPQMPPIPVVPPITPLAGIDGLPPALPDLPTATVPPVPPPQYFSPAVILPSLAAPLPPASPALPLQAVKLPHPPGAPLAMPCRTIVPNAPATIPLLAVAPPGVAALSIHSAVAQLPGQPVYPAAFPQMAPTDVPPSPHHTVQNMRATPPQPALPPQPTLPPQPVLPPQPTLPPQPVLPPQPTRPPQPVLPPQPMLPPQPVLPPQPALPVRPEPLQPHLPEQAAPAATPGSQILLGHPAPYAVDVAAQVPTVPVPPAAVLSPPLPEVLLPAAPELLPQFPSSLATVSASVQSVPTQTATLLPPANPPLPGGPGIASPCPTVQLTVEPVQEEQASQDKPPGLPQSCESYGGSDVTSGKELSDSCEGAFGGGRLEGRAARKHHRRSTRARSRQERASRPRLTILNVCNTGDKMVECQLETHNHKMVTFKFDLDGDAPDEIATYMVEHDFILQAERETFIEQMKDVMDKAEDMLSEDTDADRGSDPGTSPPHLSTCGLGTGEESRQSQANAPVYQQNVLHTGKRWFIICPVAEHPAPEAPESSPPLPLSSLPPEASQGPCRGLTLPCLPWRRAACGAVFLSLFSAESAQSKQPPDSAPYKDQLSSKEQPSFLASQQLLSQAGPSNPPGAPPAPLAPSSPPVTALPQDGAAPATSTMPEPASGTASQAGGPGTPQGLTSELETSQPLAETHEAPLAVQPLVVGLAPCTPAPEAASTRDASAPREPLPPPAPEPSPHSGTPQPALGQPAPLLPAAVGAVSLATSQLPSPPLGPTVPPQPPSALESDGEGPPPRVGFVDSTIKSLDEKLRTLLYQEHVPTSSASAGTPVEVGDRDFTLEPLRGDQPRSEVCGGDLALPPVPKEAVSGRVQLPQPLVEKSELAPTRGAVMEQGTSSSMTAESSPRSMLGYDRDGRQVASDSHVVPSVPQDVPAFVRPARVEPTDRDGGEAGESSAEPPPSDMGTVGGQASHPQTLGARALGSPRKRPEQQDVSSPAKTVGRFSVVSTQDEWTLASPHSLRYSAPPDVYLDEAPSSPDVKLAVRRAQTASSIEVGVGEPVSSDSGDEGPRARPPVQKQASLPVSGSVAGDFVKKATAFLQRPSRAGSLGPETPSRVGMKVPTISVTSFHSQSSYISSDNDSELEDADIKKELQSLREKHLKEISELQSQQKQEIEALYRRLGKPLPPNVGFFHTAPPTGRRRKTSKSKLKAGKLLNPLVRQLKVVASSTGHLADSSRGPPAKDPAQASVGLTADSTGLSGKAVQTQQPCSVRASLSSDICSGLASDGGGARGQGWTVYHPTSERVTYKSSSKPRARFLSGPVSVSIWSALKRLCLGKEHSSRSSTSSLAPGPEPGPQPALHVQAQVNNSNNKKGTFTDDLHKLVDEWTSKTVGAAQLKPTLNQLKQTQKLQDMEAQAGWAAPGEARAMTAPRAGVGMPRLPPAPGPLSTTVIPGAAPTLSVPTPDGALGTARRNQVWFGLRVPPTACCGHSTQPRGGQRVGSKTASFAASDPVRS
# Sequence of Serine/threonine-protein kinase 26 (Homo sapiens) (Q9P289 2-416 limits assumed): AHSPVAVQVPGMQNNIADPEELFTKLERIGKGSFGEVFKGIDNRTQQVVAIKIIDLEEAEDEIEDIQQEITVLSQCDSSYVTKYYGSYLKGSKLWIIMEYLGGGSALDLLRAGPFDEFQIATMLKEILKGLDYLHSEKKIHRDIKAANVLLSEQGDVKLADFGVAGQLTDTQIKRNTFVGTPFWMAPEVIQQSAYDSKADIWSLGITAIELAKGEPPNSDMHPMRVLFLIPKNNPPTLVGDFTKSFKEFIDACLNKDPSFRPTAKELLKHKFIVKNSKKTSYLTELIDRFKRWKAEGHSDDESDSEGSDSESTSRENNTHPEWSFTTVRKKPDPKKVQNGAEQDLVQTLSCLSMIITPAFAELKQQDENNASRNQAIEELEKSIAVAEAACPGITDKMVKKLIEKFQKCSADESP
compound,measurement,setting,value
CN1C[C@H](Nc2nc3cc[nH]c3c(=O)n2C)C[C@H](c2ccc3c(c2)OCCO3)C1,ΔTm,[1],7.3 °C
same,inhibition,[2],inactive
same,inhibition,[3],inactive
same,inhibition,[4],inactive
same,inhibition,[5],inactive
same,inhibition,[6],inactive
same,Activity,[7],Active
same,inhibition,[8],inactive
same,inhibition,[9],inactive
same,inhibition,[10],inactive
same,inhibition,[11],inactive
same,inhibition,[12],inactive
same,inhibition,[13],inactive
same,inhibition,[14],inactive
same,inhibition,[15],inactive
same,inhibition,[16],inactive
same,inhibition,[17],inactive
same,inhibition,[18],inactive
same,inhibition,[19],inactive
same,inhibition,[20],inactive
same,inhibition,[21],inactive
same,ΔTm,[22],0.3 °C
